Experimental findings from ChEMBL document CHEMBL1139421, “Synthesis and elastase-inhibiting activity of 2-pyridinyl-isothiazol-3(2H)-one 1,1-dioxides” (Bioorg Med Chem, 2008) are described below.

What is called IC50 is the concentration that inhibits the measured activity by half. A word on the Ki: it is a dissociation constant, usually derived from enzyme kinetics or from competition with a known ligand.

A value given as a limit tells only on which side of the number the result lay.

For one test, the target named is T1, Cathepsin G (Homo sapiens, UniProt P08311).
T1 sequence (P08311 whole entry): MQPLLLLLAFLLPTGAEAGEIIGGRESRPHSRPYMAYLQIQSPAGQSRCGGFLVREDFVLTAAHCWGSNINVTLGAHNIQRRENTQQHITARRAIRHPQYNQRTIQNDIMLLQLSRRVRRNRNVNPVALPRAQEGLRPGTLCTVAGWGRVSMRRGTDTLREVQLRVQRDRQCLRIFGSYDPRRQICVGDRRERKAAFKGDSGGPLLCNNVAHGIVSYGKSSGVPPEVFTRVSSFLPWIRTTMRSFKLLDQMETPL
Put plainly: Inhibition of human cathepsin G. The method, boiled down:
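Human cathepsin G at 2.5 mU/ml final, 25 °C, in 20 mM Tris-HCl, 150 mM NaCl, pH 8.4. Suc-Ala-Ala-Pro-Phe-pNA at 500 µM final, with 1.5% DMSO; started with enzyme. Read at 405 nm over 10 min. IC50 from linear steady-state rate, duplicate determinations at 12.5 µM inhibitor, IC50 = [I]/(v0/v − 1).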
For the molecule `O=C1C2=C(CCCC2)S(=O)(=O)N1c1cccc(Br)n1`, the concentration for half-maximal inhibition (IC50) was more than 100 µM.

`O=C1C2=C(CCCC2)S(=O)(=O)N1c1ncc(F)cc1F` registered an IC50 of more than 100 µM.

`O=C1C2=C(CCCC2)S(=O)(=O)N1c1c(F)c(F)nc(F)c1F` returned a half-maximal inhibitory concentration (IC50) of more than 100 µM.

In the case of `CC1=C(c2ccccc2)C(=O)N(c2c(F)c(F)nc(F)c2F)S1(=O)=O`, the 50% inhibitory concentration (IC50) was more than 100 µM.

The molecule `O=C1C2=C(CCCC2)S(=O)(=O)N1c1c(F)c(F)c(F)c(F)c1F` showed an IC50 of more than 100 µM.

As to `O=C1C2=C(CCCC2)S(=O)(=O)N1c1ccncc1.[O-][Cl+3]([O-])([O-])O`, the IC50 was more than 100 µM.

In turn, `CC1=C(C)S(=O)(=O)N(c2c(F)c(F)nc(F)c2F)C1=O` yielded an IC50 of more than 100 µM.

The molecule `O=C1C2=C(CCCC2)S(=O)(=O)N1c1cccc(Cl)n1` yielded an IC50 of more than 100 µM.

`O=C1c2ccccc2S(=O)(=O)N1c1c(F)c(F)nc(F)c1F` returned a 50% inhibitory concentration (IC50) of 3.7 µM.

The target in the next test is Acetylcholinesterase (Homo sapiens, UniProt P22303). Put plainly: Inhibition of acetylcholinesterase. The method, boiled down: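 Acetylcholinesterase in 100 mM sodium phosphate, 100 mM NaCl, pH 7.3. Enzyme, DTNB and test compound (acetonitrile stocks, added acetonitrile) preincubated 15 min at 25 °C. Reaction started with acetylthiocholine; DTNB final 350 µM. Read at 412 nm, 25 °C. Progress curves followed 5 min and fitted by linear regression; IC50 derived from rates with and without inhibitor.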
Acetylcholinesterase, sequence (P22303 whole entry): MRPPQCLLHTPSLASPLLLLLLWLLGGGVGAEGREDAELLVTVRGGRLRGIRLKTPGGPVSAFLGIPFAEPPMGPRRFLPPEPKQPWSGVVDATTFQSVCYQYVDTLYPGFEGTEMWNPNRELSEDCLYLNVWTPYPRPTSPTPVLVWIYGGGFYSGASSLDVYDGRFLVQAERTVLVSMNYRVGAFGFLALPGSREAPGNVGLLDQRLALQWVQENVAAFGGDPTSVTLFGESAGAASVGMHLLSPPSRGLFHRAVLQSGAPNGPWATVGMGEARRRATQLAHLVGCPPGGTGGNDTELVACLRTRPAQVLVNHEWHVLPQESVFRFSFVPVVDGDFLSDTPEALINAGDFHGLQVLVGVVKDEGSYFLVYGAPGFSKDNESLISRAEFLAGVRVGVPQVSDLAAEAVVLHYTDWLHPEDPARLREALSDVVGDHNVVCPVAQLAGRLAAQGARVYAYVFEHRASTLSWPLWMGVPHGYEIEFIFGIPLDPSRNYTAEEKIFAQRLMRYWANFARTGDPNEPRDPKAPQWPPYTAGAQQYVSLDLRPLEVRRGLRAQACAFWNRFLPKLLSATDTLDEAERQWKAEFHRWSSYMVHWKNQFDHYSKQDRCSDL
With `O=C1C2=C(CCCC2)S(=O)(=O)N1c1cccc(Br)n1`, the IC50 is more than 100 µM.

Regarding `O=C1C2=C(CCCC2)S(=O)(=O)N1c1ncc(F)cc1F`, the half-maximal inhibitory concentration (IC50) is more than 100 µM.

As for `O=C1C2=C(CCCC2)S(=O)(=O)N1c1c(F)c(F)nc(F)c1F`, the half-maximal inhibitory concentration (IC50) is more than 100 µM.

The molecule `CC1=C(c2ccccc2)C(=O)N(c2c(F)c(F)nc(F)c2F)S1(=O)=O` had a concentration for half-maximal inhibition (IC50) of more than 100 µM.

On to `O=C1C2=C(CCCC2)S(=O)(=O)N1c1c(F)c(F)c(F)c(F)c1F`, for which the concentration for half-maximal inhibition (IC50) was more than 100 µM.

For the molecule `O=C1C2=C(CCCC2)S(=O)(=O)N1c1ccncc1.[O-][Cl+3]([O-])([O-])O`, the IC50 was more than 100 µM.

Regarding `CC1=C(C)S(=O)(=O)N(c2c(F)c(F)nc(F)c2F)C1=O`, the half-maximal inhibitory concentration (IC50) is more than 100 µM.

`O=C1C2=C(CCCC2)S(=O)(=O)N1c1cccc(Cl)n1` yielded a half-inhibitory concentration (IC50) of more than 100 µM.

In the case of `O=C1c2ccccc2S(=O)(=O)N1c1c(F)c(F)nc(F)c1F`, the IC50 is more than 100 µM.

Another test deals with Procathepsin L (Homo sapiens, UniProt P07711). Description: Inhibition of human cathepsin L. An outline of the steps: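 Human cathepsin L at 4 ng/ml final, 37 °C, in 100 mM sodium phosphate pH 6.0, 100 mM NaCl, 5 mM EDTA, 0.01% Brij 35. Enzyme was activated 30 min at 37 °C with 5 mM DTT. Z-Phe-Arg-pNA at 100 µM final, with 3% DMSO; read at 405 nm over 10 min, with linear regression of progress curves.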
Procathepsin L, sequence (P07711 whole entry): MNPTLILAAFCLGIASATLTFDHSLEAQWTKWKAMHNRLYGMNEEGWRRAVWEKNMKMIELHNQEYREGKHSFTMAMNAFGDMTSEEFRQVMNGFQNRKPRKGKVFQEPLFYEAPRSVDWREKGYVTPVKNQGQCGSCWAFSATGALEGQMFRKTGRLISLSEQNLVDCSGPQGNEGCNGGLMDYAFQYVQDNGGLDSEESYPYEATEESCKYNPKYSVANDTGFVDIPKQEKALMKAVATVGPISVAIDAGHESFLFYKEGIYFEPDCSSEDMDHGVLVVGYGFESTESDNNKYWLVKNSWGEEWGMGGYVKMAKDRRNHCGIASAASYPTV
`O=C1C2=C(CCCC2)S(=O)(=O)N1c1cccc(Br)n1` showed an IC50 of more than 100 µM.

As to `O=C1C2=C(CCCC2)S(=O)(=O)N1c1ncc(F)cc1F`, the half-inhibitory concentration (IC50) was more than 100 µM.

Turning to `O=C1C2=C(CCCC2)S(=O)(=O)N1c1c(F)c(F)nc(F)c1F`, the half-inhibitory concentration (IC50) is more than 100 µM.

With `CC1=C(c2ccccc2)C(=O)N(c2c(F)c(F)nc(F)c2F)S1(=O)=O`, the half-maximal inhibitory concentration (IC50) is more than 100 µM.

For the molecule `O=C1C2=C(CCCC2)S(=O)(=O)N1c1c(F)c(F)c(F)c(F)c1F`, the IC50 is more than 100 µM.

`O=C1C2=C(CCCC2)S(=O)(=O)N1c1ccncc1.[O-][Cl+3]([O-])([O-])O`: the IC50 is more than 100 µM.

`CC1=C(C)S(=O)(=O)N(c2c(F)c(F)nc(F)c2F)C1=O` came in with an IC50 of more than 100 µM.

In turn, `O=C1C2=C(CCCC2)S(=O)(=O)N1c1cccc(Cl)n1` yielded an IC50 of more than 100 µM.

Turning to `O=C1c2ccccc2S(=O)(=O)N1c1c(F)c(F)nc(F)c1F`, the IC50 was more than 100 µM.

The target in a further test is Angiotensin-converting enzyme (Homo sapiens, UniProt P12821). Put plainly: Inhibition of human ACE. The method, boiled down: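 Human ACE at 86.8 ng/ml final, 37 °C, in 50 mM Tris-HCl, 300 mM NaCl, pH 7.5. Enzyme was preincubated 10 min at 37 °C after dilution. FA-Phe-Gly-Gly at 3 mM final, with 3% DMSO. Absorbance decrease read at 352 nm over 20 min. IC50 from linear steady-state turnover.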
Angiotensin-converting enzyme, sequence (P12821 whole entry): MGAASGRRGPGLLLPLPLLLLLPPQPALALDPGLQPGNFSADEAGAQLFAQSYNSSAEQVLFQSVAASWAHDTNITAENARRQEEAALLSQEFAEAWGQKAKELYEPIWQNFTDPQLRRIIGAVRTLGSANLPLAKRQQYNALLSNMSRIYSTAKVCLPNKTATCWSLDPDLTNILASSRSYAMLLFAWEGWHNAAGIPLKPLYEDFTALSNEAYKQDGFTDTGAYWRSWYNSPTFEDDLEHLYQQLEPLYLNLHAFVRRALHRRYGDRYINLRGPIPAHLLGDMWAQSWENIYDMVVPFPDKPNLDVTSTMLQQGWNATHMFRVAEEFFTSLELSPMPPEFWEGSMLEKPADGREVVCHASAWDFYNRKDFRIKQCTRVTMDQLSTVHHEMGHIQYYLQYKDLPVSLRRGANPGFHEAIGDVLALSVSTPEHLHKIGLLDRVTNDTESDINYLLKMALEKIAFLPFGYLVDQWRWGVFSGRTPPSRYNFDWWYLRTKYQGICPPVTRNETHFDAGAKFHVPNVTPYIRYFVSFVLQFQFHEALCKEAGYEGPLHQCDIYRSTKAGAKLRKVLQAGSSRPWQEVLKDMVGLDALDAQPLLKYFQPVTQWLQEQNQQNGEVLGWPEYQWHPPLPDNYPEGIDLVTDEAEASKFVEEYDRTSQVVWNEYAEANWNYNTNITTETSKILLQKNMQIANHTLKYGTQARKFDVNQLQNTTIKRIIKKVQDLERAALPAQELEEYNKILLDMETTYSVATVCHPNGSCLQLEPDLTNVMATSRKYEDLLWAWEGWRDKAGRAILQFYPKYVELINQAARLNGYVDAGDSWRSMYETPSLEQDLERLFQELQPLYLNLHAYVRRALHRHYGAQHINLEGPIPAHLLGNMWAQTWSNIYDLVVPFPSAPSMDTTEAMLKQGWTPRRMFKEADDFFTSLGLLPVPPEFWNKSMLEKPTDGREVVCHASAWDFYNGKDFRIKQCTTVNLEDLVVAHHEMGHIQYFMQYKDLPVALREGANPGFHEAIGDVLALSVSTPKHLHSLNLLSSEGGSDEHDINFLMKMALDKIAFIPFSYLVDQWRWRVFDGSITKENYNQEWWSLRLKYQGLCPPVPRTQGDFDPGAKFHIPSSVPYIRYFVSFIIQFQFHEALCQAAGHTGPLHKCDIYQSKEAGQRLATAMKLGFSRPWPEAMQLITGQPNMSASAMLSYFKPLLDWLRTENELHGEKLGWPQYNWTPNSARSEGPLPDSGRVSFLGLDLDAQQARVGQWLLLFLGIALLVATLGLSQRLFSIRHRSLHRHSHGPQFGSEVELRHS
`O=C1C2=C(CCCC2)S(=O)(=O)N1c1cccc(Br)n1`: the half-maximal inhibitory concentration (IC50) was more than 100 µM.

On to `O=C1C2=C(CCCC2)S(=O)(=O)N1c1ncc(F)cc1F`, for which the IC50 was more than 100 µM.

On to `O=C1C2=C(CCCC2)S(=O)(=O)N1c1c(F)c(F)nc(F)c1F`, for which the half-inhibitory concentration (IC50) is more than 100 µM.

For the molecule `CC1=C(c2ccccc2)C(=O)N(c2c(F)c(F)nc(F)c2F)S1(=O)=O`, the half-inhibitory concentration (IC50) was more than 100 µM.

Molecule `O=C1C2=C(CCCC2)S(=O)(=O)N1c1c(F)c(F)c(F)c(F)c1F` yielded a 50% inhibitory concentration (IC50) of more than 100 µM.

For the molecule `O=C1C2=C(CCCC2)S(=O)(=O)N1c1ccncc1.[O-][Cl+3]([O-])([O-])O`, the 50% inhibitory concentration (IC50) is more than 100 µM.

Consider `CC1=C(C)S(=O)(=O)N(c2c(F)c(F)nc(F)c2F)C1=O`, for which the half-inhibitory concentration (IC50) is more than 100 µM.

In the case of `O=C1C2=C(CCCC2)S(=O)(=O)N1c1cccc(Cl)n1`, the IC50 is more than 100 µM.

Molecule `O=C1c2ccccc2S(=O)(=O)N1c1c(F)c(F)nc(F)c1F` displayed an IC50 of more than 100 µM.

Tested on in the next test: not listed separately
Description: Inhibition of bovine trypsin. Set-up: species or system Bos taurus. The method, boiled down:
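Bovine pancreatic trypsin at 12.5 ng/ml final, 25 °C, in 20 mM Tris-HCl, 150 mM NaCl, pH 8.4. Substrate Suc-Ala-Ala-Pro-Arg-pNA at 200 µM final, with 6% DMSO. Started with enzyme; release of pNA read at 405 nm over 10 min. IC50 taken from linear steady-state turnover, duplicate determinations at inhibitor 25 and 50 µM.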
In turn, `O=C1C2=C(CCCC2)S(=O)(=O)N1c1cccc(Br)n1` showed an IC50 of more than 100 µM.

In turn, `O=C1C2=C(CCCC2)S(=O)(=O)N1c1ncc(F)cc1F` returned an IC50 of more than 100 µM.

`O=C1C2=C(CCCC2)S(=O)(=O)N1c1c(F)c(F)nc(F)c1F`: the concentration for half-maximal inhibition (IC50) is more than 100 µM.

The molecule `CC1=C(c2ccccc2)C(=O)N(c2c(F)c(F)nc(F)c2F)S1(=O)=O` displayed an IC50 of more than 100 µM.

The molecule `O=C1C2=C(CCCC2)S(=O)(=O)N1c1c(F)c(F)c(F)c(F)c1F` returned an IC50 of more than 100 µM.

In the case of `O=C1C2=C(CCCC2)S(=O)(=O)N1c1ccncc1.[O-][Cl+3]([O-])([O-])O`, the concentration for half-maximal inhibition (IC50) was more than 100 µM.

`CC1=C(C)S(=O)(=O)N(c2c(F)c(F)nc(F)c2F)C1=O` yielded an IC50 of more than 100 µM.

For the molecule `O=C1C2=C(CCCC2)S(=O)(=O)N1c1cccc(Cl)n1`, the half-inhibitory concentration (IC50) was more than 100 µM.

In turn, `O=C1c2ccccc2S(=O)(=O)N1c1c(F)c(F)nc(F)c1F` came in with an IC50 of 7.5 µM.

The target in another test is T2, Neutrophil elastase (Homo sapiens, UniProt P08246).
T2 sequence (P08246 whole entry): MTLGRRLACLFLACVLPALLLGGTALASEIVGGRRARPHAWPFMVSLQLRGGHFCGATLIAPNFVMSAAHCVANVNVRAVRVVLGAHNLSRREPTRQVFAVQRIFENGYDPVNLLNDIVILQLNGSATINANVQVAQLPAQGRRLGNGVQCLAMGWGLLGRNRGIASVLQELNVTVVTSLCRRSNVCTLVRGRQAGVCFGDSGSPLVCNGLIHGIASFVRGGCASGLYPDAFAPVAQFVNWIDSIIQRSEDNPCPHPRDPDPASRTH
Put plainly: Inhibition of human leukocyte elastase. The method, boiled down:
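Human leukocyte elastase at 50 ng/ml final, 25 °C, in 50 mM sodium phosphate, 500 mM NaCl, pH 7.8. MeOSuc-Ala-Ala-Pro-Val-pNA at 100 µM final (1.9 Km), with 3.5% DMSO; started with enzyme. Read at 405 nm over 10 min. IC50 from linear steady-state rates: duplicate determinations at 25 and 50 µM, or five concentrations fitted nonlinearly.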
On to `O=C1C2=C(CCCC2)S(=O)(=O)N1c1cccc(Br)n1`, for which the IC50 is more than 100 µM.

Regarding `O=C1C2=C(CCCC2)S(=O)(=O)N1c1ncc(F)cc1F`, the IC50 is more than 100 µM.

For `O=C1C2=C(CCCC2)S(=O)(=O)N1c1c(F)c(F)nc(F)c1F`, inhibition was half-maximal at 3.1 µM (IC50).

For `CC1=C(c2ccccc2)C(=O)N(c2c(F)c(F)nc(F)c2F)S1(=O)=O`, half-maximal inhibition (IC50) was put at 33 µM.

For `O=C1C2=C(CCCC2)S(=O)(=O)N1c1c(F)c(F)c(F)c(F)c1F`, the 50% inhibitory concentration (IC50) was more than 100 µM.

The molecule `O=C1C2=C(CCCC2)S(=O)(=O)N1c1ccncc1.[O-][Cl+3]([O-])([O-])O` had an IC50 of more than 100 µM.

For `CC1=C(C)S(=O)(=O)N(c2c(F)c(F)nc(F)c2F)C1=O`, the IC50 was more than 100 µM.

As for `O=C1C2=C(CCCC2)S(=O)(=O)N1c1cccc(Cl)n1`, the half-inhibitory concentration (IC50) was more than 100 µM.

In turn, `O=C1c2ccccc2S(=O)(=O)N1c1c(F)c(F)nc(F)c1F` gave a half-inhibitory concentration (IC50) of 0.081 µM and a Ki of 0.028 µM.

Another test deals with Bile salt-activated lipase (Bos taurus) (UniProt P30122). Put plainly: Inhibition of cholesterol esterase.
Bile salt-activated lipase (Bos taurus), sequence (P30122 whole entry, looked up): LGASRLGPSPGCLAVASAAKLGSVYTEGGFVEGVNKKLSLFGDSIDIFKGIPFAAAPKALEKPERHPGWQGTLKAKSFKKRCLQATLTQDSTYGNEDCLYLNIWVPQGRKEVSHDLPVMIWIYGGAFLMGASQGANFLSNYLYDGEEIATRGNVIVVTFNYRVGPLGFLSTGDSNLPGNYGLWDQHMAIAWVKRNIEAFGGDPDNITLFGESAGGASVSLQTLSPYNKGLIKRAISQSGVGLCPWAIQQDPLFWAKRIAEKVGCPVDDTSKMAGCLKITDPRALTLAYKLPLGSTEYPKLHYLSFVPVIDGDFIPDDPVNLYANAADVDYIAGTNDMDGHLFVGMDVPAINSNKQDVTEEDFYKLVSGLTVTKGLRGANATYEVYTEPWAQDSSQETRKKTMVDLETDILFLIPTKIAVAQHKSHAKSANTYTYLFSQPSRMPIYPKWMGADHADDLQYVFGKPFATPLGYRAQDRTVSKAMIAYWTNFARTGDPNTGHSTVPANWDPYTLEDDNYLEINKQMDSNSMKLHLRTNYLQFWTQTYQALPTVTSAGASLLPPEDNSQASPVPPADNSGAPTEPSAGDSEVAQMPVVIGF
As for `O=C1C2=C(CCCC2)S(=O)(=O)N1c1cccc(Br)n1`, the IC50 was more than 100 µM.

For the molecule `O=C1C2=C(CCCC2)S(=O)(=O)N1c1ncc(F)cc1F`, the IC50 was more than 100 µM.

For `O=C1C2=C(CCCC2)S(=O)(=O)N1c1c(F)c(F)nc(F)c1F`, the IC50 is more than 100 µM.

`CC1=C(c2ccccc2)C(=O)N(c2c(F)c(F)nc(F)c2F)S1(=O)=O`: the IC50 was more than 100 µM.

Consider `O=C1C2=C(CCCC2)S(=O)(=O)N1c1c(F)c(F)c(F)c(F)c1F`, for which the IC50 was more than 100 µM.

In the case of `O=C1C2=C(CCCC2)S(=O)(=O)N1c1ccncc1.[O-][Cl+3]([O-])([O-])O`, the IC50 was more than 100 µM.

Consider `CC1=C(C)S(=O)(=O)N(c2c(F)c(F)nc(F)c2F)C1=O`, for which the 50% inhibitory concentration (IC50) is more than 100 µM.

Regarding `O=C1C2=C(CCCC2)S(=O)(=O)N1c1cccc(Cl)n1`, the IC50 is more than 100 µM.

In the case of `O=C1c2ccccc2S(=O)(=O)N1c1c(F)c(F)nc(F)c1F`, the IC50 is 11 µM.
